In ChEMBL document CHEMBL3045438, “Synthesis and fungicidal evaluation of novel chalcone-based strobilurin analogues” (2007):
In brackets after ≈: the same amount, converted by molar mass.

Key:
Format in all cases: functional
[1] = tested on: Pseudoperonospora cubensis; test: Antifungal activity against Pseudoperonospora cubensis assessed as fungicidal activity at 200 mg/L (beneficial crop - cucumber)
Procedure, shortened: (§1)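 In vivo preventive test on cucumber as host plant.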

Podosphaera fuliginea [2] = test: Antifungal activity against Podosphaera fuliginea assessed as fungicidal activity at 200 mg/L (beneficial crop - cucumber); procedure, shortened: as §1
Botrytis cinerea = test: Antifungal activity against Botryotinia fuckeliana assessed as fungicidal activity at 200 mg/L (beneficial crop - cucumber); procedure, shortened: as §1
Rhizoctonia solani = test: Antifungal activity against Rhizoctonia solani assessed as fungicidal activity at 200 mg/L (beneficial crop - cucumber); procedure, shortened: as §1
[3] = tested on: Pseudoperonospora cubensis; test: Antifungal activity against Pseudoperonospora cubensis in cucumber plants under greenhouse conditions assessed as fungicidal activity by in vivo assay; procedure, shortened: as §1
Podosphaera fuliginea [4] = test: Antifungal activity against Podosphaera fuliginea in cucumber plants under greenhouse conditions assessed as fungicidal activity by in vivo assay; procedure, shortened: as §1

| Compound | inhibition at 200 µg/mL [1] [%] | inhibition at 200 µg/mL (Podosphaera fuliginea [2]) [%] | inhibition at 200 µg/mL (Botrytis cinerea) [%] | inhibition at 200 µg/mL (Rhizoctonia solani) [%] | EC90 [3] [µg/mL] | EC90 (Podosphaera fuliginea [4]) [µg/mL] |
| --- | --- | --- | --- | --- | --- | --- |
| CO/C=C(/C(=O)OC)c1ccccc1COc1cccc(C(=O)/C=C/c2ccc(Br)cc2)c1 | 94 | 45 | 0 | 0 | – | – |
| CO/C=C(/C(=O)OC)c1ccccc1COc1cccc(C(=O)/C=C/c2cccc(C)c2)c1 | 81 | 0 | 0 | 0 | – | – |
| CO/C=C(/C(=O)OC)c1ccccc1COc1cccc(C(=O)/C=C/c2ccc(OC)c(OC)c2)c1 | 72 | 0 | 0 | 0 | – | – |
| CO/C=C(/C(=O)OC)c1ccccc1COc1cccc(C(=O)/C=C/c2cccc(Br)c2)c1 | 99 | 99 | 0 | 0 | 113.64 (≈ 224 µM) | – |
| CO/C=C(/C(=O)OC)c1ccccc1COc1cccc(C(=O)/C=C/c2ccc(C)c(C)c2)c1 | 100 | 92 | 0 | 0 | – | 139.47 (≈ 305 µM) |
| CO/C=C(/C(=O)OC)c1ccccc1COc1cccc(C(=O)/C=C/c2c(F)cccc2Cl)c1 | 97 | 13 | 0 | 0 | – | – |
| CO/C=C(/C(=O)OC)c1ccccc1COc1cccc(C(=O)/C=C/c2ccc(N(C)C)cc2)c1 | 0 | 0 | 0 | 32 | – | – |
| CO/C=C(/C(=O)OC)c1ccccc1COc1cccc(C(=O)/C=C/c2ccc(C)cc2)c1 | 100 | 97 | 0 | 0 | – | – |
| CO/C=C(/C(=O)OC)c1ccccc1COc1cccc(C(=O)/C=C/c2ccc(OC)cc2)c1 | 95 | 0 | 0 | 0 | – | – |
| CO/C=C(/C(=O)OC)c1ccccc1COc1cccc(C(=O)/C=C/c2ccc(Cl)cc2)c1 | 100 | 96 | 0 | 0 | – | – |
| CO/C=C(/C(=O)OC)c1ccccc1COc1cccc(C(=O)/C=C/c2ccc(Cl)c(Cl)c2)c1 | 0 | 0 | 0 | 0 | – | – |
| CO/C=C(/C(=O)OC)c1ccccc1COc1cccc(C(=O)/C=C/c2ccccc2Cl)c1 | 98 | 94 | 0 | 0 | 118.52 (≈ 256 µM) | – |
| CO/C=C(/C(=O)OC)c1ccccc1COc1cccc(C(=O)/C=C/c2cccc(Cl)c2)c1 | 33 | 30 | 0 | 0 | – | – |
| CO/C=C(/C(=O)OC)c1ccccc1COc1cccc(C(=O)/C=C/c2ccc(F)cc2)c1 | 97 | 31 | 0 | 0 | – | – |
| CO/C=C(/C(=O)OC)c1ccccc1COc1cccc(C(=O)/C=C/c2ccccc2)c1 | 96 | 0 | 0 | 0 | – | – |
| CO/N=C(/C(=O)OC)c1ccccc1COc1ccccc1C [KRESOXIM-METHYL] | 100 | 100 | – | – | 154.92 (≈ 494 µM) | 7.3 (≈ 23.3 µM) |
